In ChEMBL document CHEMBL1147494, “Differentiation of in vitro transcriptional repression and activation profiles of selective glucocorticoid modulators” (Bioorg Med Chem Lett, 2004):

Columns and labels:
Cell line [1] = test: Effective concentration of compound for transcriptional activation of TAT in Human cell native protein assay; assay type: functional, cell-based
Cell line [2] = test: Efficacy for transcriptional […] of PGE-2 in Human cell native protein assay expressed as percentage of the maximal response of Dexamethasone; assay type: functional
Cell line [3] = test: Efficacy for transcriptional activation of TAT in Human cell native protein assay expressed as percentage of the maximal response of Dexamethasone; assay type: functional
Cell line [4] = test: Efficacy for transcriptional repression of osteocalcin in Human cell native protein assay expressed as percentage of the maximal response of Dexamethasone
Cell line [5] = test: Efficacy for transcriptional activation of collagenase in Human cell native protein assay expressed as percentage of the maximal response of Dexamethasone; assay type: functional
Cell line [6] = test: Effective concentration of compound for transcriptional repression of collagenase in Human cell native protein assay
Glucocorticoid receptor [7] = biological target: T1, Glucocorticoid receptor (Homo sapiens, UniProt P04150); test: Inhibition of transcriptional activation in CV-1 cells expressing glucocorticoid receptor; assay type: functional, cell-based
T1 sequence (P04150 whole entry): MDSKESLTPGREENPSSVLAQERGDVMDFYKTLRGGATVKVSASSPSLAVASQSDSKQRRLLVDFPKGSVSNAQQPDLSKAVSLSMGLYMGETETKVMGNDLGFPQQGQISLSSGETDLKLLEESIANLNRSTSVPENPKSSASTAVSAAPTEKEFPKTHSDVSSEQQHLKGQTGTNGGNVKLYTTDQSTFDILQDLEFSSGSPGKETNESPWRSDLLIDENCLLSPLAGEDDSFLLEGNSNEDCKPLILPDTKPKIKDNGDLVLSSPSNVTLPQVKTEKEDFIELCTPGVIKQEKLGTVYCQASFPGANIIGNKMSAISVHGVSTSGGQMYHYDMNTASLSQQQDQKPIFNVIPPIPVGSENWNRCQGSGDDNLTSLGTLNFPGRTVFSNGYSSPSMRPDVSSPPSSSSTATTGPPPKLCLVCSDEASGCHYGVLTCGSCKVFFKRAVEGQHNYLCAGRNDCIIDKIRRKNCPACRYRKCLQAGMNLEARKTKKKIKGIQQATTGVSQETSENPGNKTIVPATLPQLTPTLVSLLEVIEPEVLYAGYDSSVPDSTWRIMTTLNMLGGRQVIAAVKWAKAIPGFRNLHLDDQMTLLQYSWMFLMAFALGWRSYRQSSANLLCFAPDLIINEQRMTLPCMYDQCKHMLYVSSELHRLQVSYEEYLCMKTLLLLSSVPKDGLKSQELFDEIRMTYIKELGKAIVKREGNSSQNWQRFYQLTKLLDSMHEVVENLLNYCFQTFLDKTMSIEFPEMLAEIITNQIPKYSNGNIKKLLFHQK

Cell line [8] = test: Effective concentration of compound for transcriptional repression of IL-6 in Human cell native protein assay
Glucocorticoid receptor [9] = biological target: T1, Glucocorticoid receptor; test: Inhibition of transcriptional repression in CV-1 cells expressing glucocorticoid receptor; assay type: functional, cell-based
Cell line [10] = test: Efficacy for transcriptional repression of IL-6 in Human cell native protein assay expressed as percentage of the maximal response of Dexamethasone; assay type: functional
Cell line [11] = test: Efficacy for transcriptional activation of aromatase in Human cell native protein assay expressed as percentage of the maximal response of Dexamethasone; assay type: functional
[12] = biological target: T2, Progesterone receptor (Homo sapiens) (UniProt P06401); test: In vitro binding affinity against progesterone receptor
T2 sequence (whole entry): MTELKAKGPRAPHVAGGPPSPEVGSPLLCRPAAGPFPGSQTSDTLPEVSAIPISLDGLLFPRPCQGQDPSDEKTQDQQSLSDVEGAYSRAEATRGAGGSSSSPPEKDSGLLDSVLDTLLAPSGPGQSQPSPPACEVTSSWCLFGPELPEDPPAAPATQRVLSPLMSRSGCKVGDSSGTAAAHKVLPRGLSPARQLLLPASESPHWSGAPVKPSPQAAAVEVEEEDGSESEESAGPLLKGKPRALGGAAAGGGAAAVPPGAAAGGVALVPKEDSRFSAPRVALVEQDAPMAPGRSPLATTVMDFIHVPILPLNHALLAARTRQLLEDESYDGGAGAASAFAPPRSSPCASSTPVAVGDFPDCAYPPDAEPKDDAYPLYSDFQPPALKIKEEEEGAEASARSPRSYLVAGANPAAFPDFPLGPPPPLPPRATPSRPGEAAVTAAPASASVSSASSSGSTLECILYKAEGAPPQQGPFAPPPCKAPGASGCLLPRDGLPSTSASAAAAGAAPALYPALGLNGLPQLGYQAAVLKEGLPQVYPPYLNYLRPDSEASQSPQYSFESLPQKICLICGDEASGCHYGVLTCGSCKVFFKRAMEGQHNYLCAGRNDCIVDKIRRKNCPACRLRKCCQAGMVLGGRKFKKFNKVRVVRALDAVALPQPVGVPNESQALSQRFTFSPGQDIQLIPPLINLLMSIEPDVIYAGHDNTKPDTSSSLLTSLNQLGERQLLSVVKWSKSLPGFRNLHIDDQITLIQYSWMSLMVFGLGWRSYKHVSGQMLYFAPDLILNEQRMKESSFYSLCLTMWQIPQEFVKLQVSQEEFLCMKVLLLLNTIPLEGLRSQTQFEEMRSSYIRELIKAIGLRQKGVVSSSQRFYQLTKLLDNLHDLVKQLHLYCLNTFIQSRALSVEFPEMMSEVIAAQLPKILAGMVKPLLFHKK
Outline: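 Competition binding assay against progesterone receptor. Replicates vary by value: single experiments in triplicate; two experiments with triplicate determinations (with standard deviation); or at least three separate experiments in triplicate (mean ± SEM).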

Cell line [13] = test: Effective concentration of compound for transcriptional repression of PGE-2 in Human cell native protein assay
[14] = biological target: T2, Progesterone receptor (Homo sapiens); test: Transcriptional activation in cells expressing progesterone receptor isoform B compared to progesterone; assay type: functional
Cell line [15] = test: Effective concentration for transcriptional activation of aromatase in Human cell native protein assay; assay type: functional, cell-based
Progesterone receptor = biological target: T3, Progesterone receptor (Homo sapiens, UniProt P06401); test: Inhibition of transcriptional activation in cells expressing progesterone receptor isoform B; assay type: functional
T3 sequence (P06401 whole entry): T2 sequence (whole entry)

Cell line [16] = test: Effective concentration of compound for transcriptional activation of osteocalcin in Human cell native protein assay; assay type: functional, cell-based

Row | Structure (SMILES) | IC50 (Glucocorticoid receptor [7]) | IC50 (Glucocorticoid receptor [9]) | Activity [12] | also measured
1 | COC(=O)/C=C/CC1Oc2cccc(OC)c2-c2ccc3c(c21)C(C)=CC(C)(C)N3 (centres undefined) | 220 nM | 87 nM | > 5000 nM | 
2 | C=CC(C)(C)C1Oc2cccc(OC)c2-c2ccc3c(c21)C(C)=CC(C)(C)N3 (centres undefined) | > 5000 nM | > 5000 nM | > 5000 nM | 
3 | C/C=C/CC1Oc2cccc(OC)c2-c2ccc3c(c21)C(C)=CC(C)(C)N3 (centres undefined) | 150 nM | 38 nM | 2100 nM | 
4 | COc1cccc2c1-c1ccc3c(c1C(CC=C(C)C)O2)C(C)=CC(C)(C)N3 (centres undefined) | > 5000 nM | 23 nM | 1600 nM | 
5 | C/C=C\CC1Oc2cccc(OC)c2-c2ccc3c(c21)C(C)=CC(C)(C)N3 (centres undefined) | 39 nM | 23 nM | 1200 nM | 
6 | C=CCC1Oc2cccc(OC)c2-c2ccc3c(c21)C(C)=CC(C)(C)N3 (stereo in doubt; (-)4a) |  |  | 1300 nM | 
7 | C=C(CC1Oc2cccc(OC)c2-c2ccc3c(c21)C(C)=CC(C)(C)N3)C(=O)OC (centres undefined) | > 5000 nM | > 5000 nM | > 5000 nM | 
8 | COc1cccc2c1-c1ccc3c(c1C(CC=C(F)F)O2)C(C)=CC(C)(C)N3 (centres undefined) | 76 nM | 20 nM | 2300 nM | 
9 | COc1cccc2c1-c1ccc3c(c1C(C/C=C/CO)O2)C(C)=CC(C)(C)N3 (centres undefined) | > 5000 nM | 150 nM | > 5000 nM | 
10 | C=C(COC(C)=O)CC1Oc2cccc(OC)c2-c2ccc3c(c21)C(C)=CC(C)(C)N3 (centres undefined) | 310 nM | 141 nM | > 5000 nM | 
11 | CC/C=C\CC1Oc2cccc(OC)c2-c2ccc3c(c21)C(C)=CC(C)(C)N3 (centres undefined) | 89 nM | 88 nM | > 5000 nM | 
12 | C=CCC1Oc2cccc(OC)c2-c2ccc3c(c21)C(C)=CC(C)(C)N3 (stereo in doubt; 4a) |  |  | 1800 nM | 
13 | C=CCC1Oc2cccc(OC)c2-c2ccc3c(c21)C(C)=CC(C)(C)N3 (stereo in doubt; (-)4a) [AL-43] | 14 nM | 6.9 nM |  | EC50 (Cell line [1]): 40 nM; Efficacy (Cell line [3]): 71%; Efficacy (Cell line [5]): 77%; EC50 (Cell line [6]): 37 nM; EC50 (Cell line [8]): 30 nM; Efficacy (Cell line [10]): 83%; Efficacy (Cell line [11]): 82%; EC50 (Cell line [15]): 160 nM
14 | C=CCC1Oc2cccc(OC)c2-c2ccc3c(c21)C(C)=CC(C)(C)N3 (stereo in doubt; 4a) [AL-43] | 33 nM | 13 nM |  | 
15 | C[C@]12C=CC(=O)C=C1CC[C@@H]1[C@@H]2[C@@H](O)C[C@@]2(C)[C@H]1CC[C@]2(O)C(=O)CO [PREDNISOLONE] |  |  | > 5000 nM | EC50 (Cell line [1]): 48 nM; Efficacy (Cell line [2]): 100%; Efficacy (Cell line [3]): 95%; Efficacy (Cell line [4]): 94%; Efficacy (Cell line [5]): 98%; EC50 (Cell line [16]): 32 nM; EC50 (Cell line [6]): 0.4 nM; EC50 (Cell line [8]): 3.6 nM; Efficacy (Cell line [10]): 98%; Efficacy (Cell line [11]): 96%; EC50 (Cell line [13]): 2 nM; EC50 (Cell line [15]): 45 nM
16 | C=C(Br)CC1Oc2cccc(OC)c2-c2ccc3c(c21)C(C)=CC(C)(C)N3 (centres undefined) | 240 nM | 110 nM | > 5000 nM | 
17 | C=C(CO)CC1Oc2cccc(OC)c2-c2ccc3c(c21)C(C)=CC(C)(C)N3 (centres undefined) | 310 nM | 141 nM | > 5000 nM | 

More lines, main results first:

Row | IC50 (Glucocorticoid receptor [7]) | IC50 (Glucocorticoid receptor [9]) | Activity [12] | Structure (SMILES) | also measured
18 | 40 nM | 19 nM | 710 nM | COc1cccc2c1-c1ccc3c(c1[C@H]([C@H]1C=C(C)CCC1)O2)C(C)=CC(C)(C)N3 | EC50 (Cell line [1]): 110 nM; Efficacy (Cell line [2]): 95%; Efficacy (Cell line [3]): 49%; Efficacy (Cell line [4]): 38%; Efficacy (Cell line [5]): 89%; EC50 (Cell line [6]): 32 nM; EC50 (Cell line [8]): 62 nM; Efficacy (Cell line [10]): 82%; Efficacy (Cell line [11]): 26%; EC50 (Cell line [13]): 35 nM; Efficacy [14]: 13%; EC50 (Cell line [15]): 640 nM
19 | 15 nM | 7 nM | 980 nM | COc1cccc2c1-c1ccc3c(c1C(C1C=C(C)CCC1)O2)C(C)=CC(C)(C)N3 (centres undefined) | 
20 |  |  | > 5000 nM | COc1cccc2c1-c1ccc3c(c1C(C1/C=C\CCCCC1)O2)C(C)=CC(C)(C)N3 (centres undefined) | 
21 |  |  | > 5000 nM | COc1cccc2c1-c1ccc3c(c1C(C1C=CCCCC1)O2)C(C)=CC(C)(C)N3 (centres undefined) | 
22 | 110 nM | 40 nM | > 5000 nM | C=CC(C)C1Oc2cccc(OC)c2-c2ccc3c(c21)C(C)=CC(C)(C)N3 (centres undefined) | 
23 | > 5000 nM | > 5000 nM | > 5000 nM | COc1cccc2c1-c1ccc3c(c1[C@@H]([C@@H]1C=C(C)CCC1)O2)C(C)=CC(C)(C)N3 | 
24 |  |  | 52 nM | COc1c(O)ccc2c1-c1ccc3c(c1[C@H]([C@H]1C=C(C)CCC1)O2)C(C)=CC(C)(C)N3 | IC50 (Progesterone receptor): 210 nM; Efficacy [14]: 190%
25 | 66 nM | 42 nM | > 5000 nM | C=C(C)CC1Oc2cccc(OC)c2-c2ccc3c(c21)C(C)=CC(C)(C)N3 (centres undefined) | 
26 |  |  | 2200 nM | COc1cccc2c1-c1ccc3c(c1C(C1C=CCC1)O2)C(C)=CC(C)(C)N3 (centres undefined) | 
27 | > 5000 nM | 320 nM | > 5000 nM | C=C1CCCCC1C1Oc2cccc(OC)c2-c2ccc3c(c21)C(C)=CC(C)(C)N3 (centres undefined) | 
28 | > 5000 nM | 440 nM | > 5000 nM | COc1cccc2c1-c1ccc3c(c1[C@@H]([C@H]1C=C(C)CCC1)O2)C(C)=CC(C)(C)N3 | 
29 | > 5000 nM | 5.8 nM | 430 nM | COc1cccc2c1-c1ccc3c(c1[C@H]([C@@H]1C=C(C)CCC1)O2)C(C)=CC(C)(C)N3 | EC50 (Cell line [1]): 290 nM; Efficacy (Cell line [2]): 95%; Efficacy (Cell line [3]): 67%; Efficacy (Cell line [4]): 71%; IC50 (Progesterone receptor): 14 nM; Efficacy (Cell line [5]): 97%; EC50 (Cell line [16]): 54 nM; EC50 (Cell line [6]): 3.4 nM; EC50 (Cell line [8]): 45 nM; Efficacy (Cell line [10]): 90%; Efficacy (Cell line [11]): 43%; EC50 (Cell line [13]): 5.4 nM; Efficacy [14]: 70%; EC50 (Cell line [15]): 59 nM
30 |  |  | 11.4 nM | COc1c(O)ccc2c1-c1ccc3c(c1[C@H]([C@@H]1C=C(C)CCC1)O2)C(C)=CC(C)(C)N3 | IC50 (Progesterone receptor): 7.1 nM; Efficacy [14]: 260%
31 | 13 nM | 21 nM | 2400 nM | COc1cccc2c1-c1ccc3c(c1C(C1C=CCCC1)O2)C(C)=CC(C)(C)N3 (centres undefined) | 
32 | > 5000 nM | 217 nM | > 5000 nM | COc1cccc2c1-c1ccc3c(c1C(CC=C1CCCC1)O2)C(C)=CC(C)(C)N3 (centres undefined) | 
33 |  |  | > 5000 nM | COc1cccc2c1-c1ccc3c(c1C(CC1=CCCCC1)O2)C(C)=CC(C)(C)N3 (centres undefined) | 
